Reference: ChEMBL document CHEMBL4229446, “Development of Novel Monoamine Oxidase-B (MAO-B) Inhibitors with Reduced Blood-Brain Barrier Permeability for the Potential Management of Noncentral Nervous System (CNS) Diseases” (J Med Chem, 2018)

How the values were obtained:
[1] = biological target: T1, Amine oxidase [flavin-containing] B (Homo sapiens, UniProt P27338); test: Inhibition of human recombinant MAO-B expressed in baculovirus infected BTI-TN-5B1-4 insect cells using benzylamine as substrate preincubated for 1 hr followed by substrate addition and measured after 30 mins by resazurin dye-based fluorescence assay; type: cell-based
T1 sequence (P27338 whole entry): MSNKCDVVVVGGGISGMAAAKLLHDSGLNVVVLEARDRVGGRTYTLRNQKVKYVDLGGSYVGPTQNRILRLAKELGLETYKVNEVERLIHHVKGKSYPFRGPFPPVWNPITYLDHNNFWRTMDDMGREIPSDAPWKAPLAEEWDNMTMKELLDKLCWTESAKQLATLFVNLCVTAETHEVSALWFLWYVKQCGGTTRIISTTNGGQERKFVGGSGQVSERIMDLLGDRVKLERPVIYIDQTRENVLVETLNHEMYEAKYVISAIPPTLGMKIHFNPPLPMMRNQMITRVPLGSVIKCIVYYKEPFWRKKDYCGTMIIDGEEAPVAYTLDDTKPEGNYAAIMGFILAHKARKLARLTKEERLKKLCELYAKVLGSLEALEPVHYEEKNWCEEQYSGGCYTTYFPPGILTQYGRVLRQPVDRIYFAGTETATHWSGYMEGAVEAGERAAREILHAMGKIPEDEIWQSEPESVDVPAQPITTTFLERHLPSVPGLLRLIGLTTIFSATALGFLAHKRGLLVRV

[2] = biological target: T2, Amine oxidase [flavin-containing] A (Homo sapiens, UniProt P21397); test: Inhibition of human recombinant MAO-A expressed in baculovirus infected BTI-TN-5B1-4 insect cells using tyramine as substrate preincubated for 1 hr followed by substrate addition and measured after 30 mins by resazurin dye-based fluorescence assay
T2 sequence (P21397 whole entry): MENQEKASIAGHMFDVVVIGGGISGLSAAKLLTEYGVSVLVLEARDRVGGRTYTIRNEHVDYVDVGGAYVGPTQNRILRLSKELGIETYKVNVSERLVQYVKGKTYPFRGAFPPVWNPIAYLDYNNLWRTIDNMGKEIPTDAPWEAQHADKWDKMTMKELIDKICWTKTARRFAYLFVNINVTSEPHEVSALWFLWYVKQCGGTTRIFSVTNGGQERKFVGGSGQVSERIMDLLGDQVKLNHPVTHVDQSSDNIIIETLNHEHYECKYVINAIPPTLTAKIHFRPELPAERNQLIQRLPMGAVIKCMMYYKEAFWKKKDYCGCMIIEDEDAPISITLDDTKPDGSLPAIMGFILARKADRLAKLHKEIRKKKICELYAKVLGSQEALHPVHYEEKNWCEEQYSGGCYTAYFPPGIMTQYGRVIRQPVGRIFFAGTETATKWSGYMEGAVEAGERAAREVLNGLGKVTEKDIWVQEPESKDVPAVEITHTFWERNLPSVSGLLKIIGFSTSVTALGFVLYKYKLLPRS

[3] = Metabolic stability in cryopreserved mouse hepatocytes assessed as parent compound remaining at 1 uM after 60 mins by UPLC-MS/MS analysis; type: ADME, cell-based, Hepatocyte; settings: read-out: Stability
Mus musculus [4] = test: Acute toxicity in C57BL/6 mouse assessed as abnormal clinical signs at […], sc administered as single dose measured after 24 hrs post-injection; type: organism-based; settings: in vivo
[5] = Ratio of AUClast in brain to plasma in C57BL/6 mouse at 22 mg/kg, iv administered as single dose measured 24 hrs by UPLC-MS/MS analysis; type: ADME, organism-based
Outline: (§1)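 21 animals dosed at 0 min, 3 sacrificed at each of 0, 5, 15, 30 min, 1, 4 and 24 h. Plasma was extracted by protein precipitation with phospholipid removal. Brain was weighed, bead-homogenised in 50 mM ammonium formate and extracted in acidified organic solvent. Quantified by UPLC-MS/MS (MRM). Brain ng/g taken as ng/mL. Parameters came from noncompartmental analysis. Kp = AUClast brain/plasma.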

[6] = AUClast in C57BL/6 mouse plasma at 22 mg/kg, iv administered as single dose measured 24 hrs by UPLC-MS/MS analysis; type: ADME, organism-based; set-up: dose 22 mg/kg, time 0 - last, route intravenous; outline: as §1
[7] = Metabolic stability in human plasma assessed as parent compound remaining at 5 uM after 4 hrs by UPLC-MS/MS analysis; type: ADME, cell-free; settings: read-out: Stability
Outline: (§2)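 Compound at 5 μM was incubated in mouse or human plasma at 37 °C with shaking. Sampled at 0, 5, 15, 30, 60, 120 and 240 min and stopped with ice-cold acetonitrile/0.1% formic acid containing internal standard. Supernatants analysed by UPLC-MS/MS for parent remaining. Run in triplicate.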

[8] = AUClast in C57BL/6 mouse brain at 22 mg/kg, iv administered as single dose measured 24 hrs by UPLC-MS/MS analysis; type: ADME, organism-based; set-up: dose 22 mg/kg, route intravenous, time 0 - last; outline: as §1
[9] = Metabolic stability in mouse plasma assessed as parent compound remaining at 5 uM after 4 hrs by UPLC-MS/MS analysis; type: ADME, cell-free; settings: read-out: Stability; outline: as §2
Mus musculus [10] = test: Acute toxicity in C57BL/6 mouse assessed as abnormal clinical signs at […], iv administered as single dose measured after 24 hrs post-injection; type: organism-based; settings: in vivo
[11] = Tmax in C57BL/6 mouse plasma at 22 mg/kg, iv administered as single dose measured 24 hrs by UPLC-MS/MS analysis; type: ADME, organism-based
Outline: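 Plasma cleaned by protein precipitation with phospholipid removal, then UPLC-MS/MS in MRM mode. Tmax obtained by noncompartmental analysis.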

[12] = Cmax in C57BL/6 mouse plasma at 22 mg/kg, iv administered as single dose measured 24 hrs by UPLC-MS/MS analysis; type: ADME, organism-based; set-up: dose 22 mg/kg, route intravenous; outline: as §1
[13] = Metabolic stability in mouse liver microsomes assessed as parent compound remaining at 1 uM after 60 mins in presence of NADPH by UPLC-MS/MS analysis; type: ADME, microsome; settings: read-out: Stability
Outline: (§3)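 Compound at 1 μM with 0.5 mg/mL mouse or human liver microsomes in 100 mM potassium phosphate pH 7.4, 3.3 mM MgCl2, 1 mM NADPH, at 37 °C. Started with NADPH; minus-NADPH control run. Stopped at 0, 5, 15, 30, 45 and 60 min with acetonitrile/formic acid plus internal standard. Parent remaining by UPLC-MS/MS, in triplicate.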

[14] = Tmax in C57BL/6 mouse brain at 22 mg/kg, iv administered as single dose measured 24 hrs by UPLC-MS/MS analysis; type: ADME, organism-based
Outline: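 Brains weighed, portion bead-homogenised in 50 mM ammonium formate, extracted in acidified organic solvent, quantified by UPLC-MS/MS. ng/g taken as ng/mL. Tmax from noncompartmental analysis.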

[15] = Metabolic stability in human liver microsomes assessed as parent compound remaining at 1 uM after 60 mins by UPLC-MS/MS analysis; type: ADME, microsome; settings: liver microsomes, read-out: Stability; outline: as §3
P-gp (MDR1) = test: Efflux ratio of apparent permeability in MDCK2-MDR1 cells at 10 uM after 1 hr in absence of P-gp inhibitor verapamil by UPLC-MS/MS analysis; type: ADME, cell-based, Canis lupus familiaris; settings: dog, MDCK-MDR1
Outline: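 MDCK-WT (MEM-α/10% FBS) or MDCK-MDR1 II (DMEM/10% FBS) cells were grown 3 days on 12-well transwells. Integrity was checked by TEER and 100 μM Lucifer yellow. Cells were washed in HBSS/10 mM HEPES. Compound at 10 μM was added apically or basally, in triplicate, ±100 μM verapamil. Receiver sampled at 1 h by UPLC-MS/MS. Efflux ratio = Papp B→A / Papp A→B.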

[16] = Apparent half-life of the terminal disposition phase in C57BL/6 mouse plasma at 22 mg/kg, iv administered as single dose measured 24 hrs by UPLC-MS/MS analysis; type: ADME, organism-based; settings: read-out: t1/2 lambda z (converted); outline: as §1
[17] = Efflux ratio of apparent permeability in MDCK-WT cells at 10 uM after 1 hr in absence of P-gp inhibitor verapamil by UPLC-MS/MS analysis; settings: dog
Mus musculus [18] = test: Acute toxicity in C57BL/6 mouse assessed as abnormal clinical signs at […], po administered as single dose measured after 24 hrs post-injection; type: organism-based; settings: in vivo
[19] = Cmax in C57BL/6 mouse brain at 22 mg/kg, iv administered as single dose measured 24 hrs by UPLC-MS/MS analysis; type: ADME, organism-based; set-up: dose 22 mg/kg, route intravenous; outline: as §1

Compound | IC50 [1] | IC50 [2] | also measured
COc1cccc(COc2ccc(C[C@@H](C)N(C)CC(=O)O)cc2)c1 | 2.11 µM |  | 
C[C@H](Cc1ccc(OCc2ccccc2C#N)cc1)N(C)CC(=O)O | 14.1 µM | > 50 µM | 
C#CCN(C)[C@H](C)Cc1ccc(OCc2ccccc2)cc1 | 0.005 µM | 0.161 µM | 
COC(=O)[C@H](Cc1ccc(OCc2cccc(Cl)c2)cc1)N(C)CC(=O)O | 1.26 µM | > 50 µM | 
C[C@H](Cc1ccc(OCc2ccc(C#N)cc2)cc1)N(C)CC(=O)O | 3.75 µM | > 50 µM | 
C[C@H](Cc1ccc(OCc2ccccc2Cl)cc1)N(C)CC(=O)O | 0.713 µM | > 50 µM | 
C[C@H](Cc1ccc(OCc2cccc(C#N)c2)cc1)N(C)CC(=O)O | 21.3 µM | > 50 µM | 
COC(=O)[C@H](Cc1ccc(OCc2ccccc2)cc1)N(C)CC(=O)O | 7.93 µM | > 50 µM | 
C[C@H](Cc1ccc(OCc2cc(Cl)ccc2Cl)cc1)N(C)CC(=O)O | 1.38 µM | > 50 µM | 
CN(CC(=O)O)[C@H](CC#N)Cc1ccc(OCc2ccccc2)cc1 | 0.532 µM | > 50 µM | 
C[C@H](Cc1ccc(OCc2ccncc2)cc1)N(C)CC(=O)O | 22 µM | > 50 µM | 
C[C@H](Cc1ccc(OCc2ccc(Cl)c(Cl)c2)cc1)N(C)CC(=O)O | 0.218 µM | 41.4 µM | remaining at 1 h, 1 µM [3]: ≥ 90%; Activity (Mus musculus [4]): Non-Toxic; Kp at 24 h [5]: 0.09; AUC(0-t) at 24 h [6]: 82000 ng·h/mL; remaining at 4 h, 5 µM [7]: ≥ 75%; AUC(0-t) at 24 h [8]: 7450 ng·h/mL; remaining at 4 h, 5 µM [9]: ≥ 75%; Activity (Mus musculus [10]): Non-Toxic; Tmax [11]: 5 min; Cmax [12]: 16200 ng/mL; remaining at 1 h, 1 µM [13]: 89.5%; Tmax [14]: 4 h; remaining at 1 h, 1 µM [15]: ≥ 90%; efflux ratio at 1 h, 10 µM (P-gp (MDR1)): 3.07; half-life [16]: 3.97 h; efflux ratio at 1 h, 10 µM [17]: 1.45; Activity (Mus musculus [18]): Non-Toxic; Cmax [19]: 455 ng/mL
